Only some compounds are listed: those with a hit (about 2.2% of all), similar ones and a draw of the others.
TDP2 absorb: human TDP2 enzyme inhibitors, primary screen, biochemical, epi absorbance, recombinant enzyme; AID 720702, 2013; inhibition, % at 12.8 µM; T5PNP hydrolysis, p-nitrophenol absorbance 415 nm; actives 0.34% (n = 370,000); Tyrosyl-DNA phosphodiesterase 2 (Homo sapiens), O95551;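 active = inhibition above the mean of all tested compounds plus 3 SD, set per campaign, cut at about 25% in these data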
Target sequence (O95551 whole entry, looked up): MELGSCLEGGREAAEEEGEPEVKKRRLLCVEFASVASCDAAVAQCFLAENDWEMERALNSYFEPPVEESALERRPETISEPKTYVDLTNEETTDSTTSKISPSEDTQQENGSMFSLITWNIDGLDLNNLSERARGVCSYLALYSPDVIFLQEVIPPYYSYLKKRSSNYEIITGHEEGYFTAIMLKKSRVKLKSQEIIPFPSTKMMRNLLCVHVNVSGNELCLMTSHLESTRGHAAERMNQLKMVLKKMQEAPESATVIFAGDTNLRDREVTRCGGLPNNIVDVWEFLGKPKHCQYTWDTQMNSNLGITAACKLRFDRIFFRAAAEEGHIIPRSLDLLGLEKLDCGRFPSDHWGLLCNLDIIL
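System: recombinant human TDP2 / Amount: 120 nM TDP2 per well / Also added: 5 mM T5PNP chromogenic substrate / Doses: 12.8 µM single point, 1% DMSO / Incubation: 2 h at 37 °C / Detection: p-Nitrophenol epi absorbance / Evaluation: % inhibition relative to enzyme-containing and enzyme-free wells / Repeats: singlicate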
ABHD4 inh: ABHD4 inhibitors, primary screen, biochemical, fluorescence polarization, mouse; (Lyso)-N-acylphosphatidylethanolamine lipase (Mus musculus), Q8VD66; purified mABHD4, FP-Rh probe fluorescence polarization; inhibition, % at 8.92 µM; actives 0.54% (n = 370,000); AID 720543, 2013;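 active = inhibition exceeding the mean over every tested compound plus 3 SD, cut at about 30% in these data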
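Assay system: Wild-type mouse ABHD4 protein | Medium: HEPES pH 7.0 buffer, 150 mM NaCl, 0.01% Pluronic F-127 | Incubation: Enzyme–compound pre-incubation 45 min, then probe 60 min, both 25 °C | Technique: Fluorescence polarization with parallel and perpendicular emission, 525/598 nm | Evaluation: % inhibition of FP-Rh probe binding versus controls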
SIAE primary: human SIAE inhibitors, primary screen, biochemical, fluorescence polarization, FP-Rh probe, 1536-well HTS. SIAE FP-Rh probe binding. Sialate O-acetylesterase (Homo sapiens), Q9HAT2. AID 1053197, 2014. actives 0.69% (n = 370,000). inhibition, % at 9.66 µM;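 active = inhibition above a cutoff: mean of compounds within the control limits plus 3 SD of those, cut at about 17% in these data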
LEDGF integ inh: blockers of LEDGF/p75-dependent integrase strand transfer – biochemical, TR-FRET, high throughput, primary screen; actives 0.64% (n = 370,000); inhibition, % at 3.7 µM; TR-FRET IN-LEDGF/p75 DNA integration, Eu/Cy5;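 active = inhibition above the screen-wide mean plus 3 SD, cut at about 13% in these data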;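 note: signal is the Cy5 over europium emission ratio at 671 and 618 nm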
HTRA1 inhibitor: HTRA1 serine protease inhibitors, primary screen, biochemical, fluorescence polarization, HTS; recombinant HTRA1, FP-rhodamine activity-based probe; AID 504803, 2011; Q92743; inhibition, % at 5.96 µM; actives 0.5% (n = 340,000); in the data active = inhibition above about 36%
TCR-CD3 inh: inhibitors of human TCR-CD3 interaction, primary screen, biochemical, fluorescence, TAMRA-labeled TCR probe | actives 0.37% (n = 360,000) | T-cell receptor (TCR) | inhibition, % at 9.4 µM; in the data active = inhibition above about 19%;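 note: recombinant mutant TCR 2C K166C tagged with TAMRA read by polarization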
ABHD4 confirm: ABHD4 inhibitors, retest, confirmation, biochemical, fluorescence polarization, mouse; shares compounds with ABHD4 inh; purified mABHD4, FP-Rh probe fluorescence polarization; inhibition, % at 8.92 µM; actives 55% (n = 1,800); AID 720658, 2013;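 active = mean inhibition across replicates above the hit cutoff set in the primary screen, cut at about 30% in these data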
Of the large screens only hits and unclear results are named; the others gave an inactive call (follow-up assays come after a bar, where shown).

CCc1c2c3n4c1CCC[C@@H]4C[C@@H]3O[Si](C(C)C)(C(C)C)OC(C)C2=O (some centres not stated)	none (no result: HTRA1 inhibitor, TCR-CD3 inh)
CC1=C(C#N)C(=O)OC(C)(C)C1	ABHD4 inh 29.9 | ABHD4 confirm inactive
Cc1cc(N=O)c(C)cc1O	none (no result: HTRA1 inhibitor)
NNc1nc2c(F)cccc2s1	ABHD4 inh 77 | ABHD4 confirm 32
CNC[C@H](CC1CCCCC1)NC[C@H](Cc1ccccc1)NCCC12CC3CC(CC(C3)C1)C2	ABHD4 inh 48.3 | ABHD4 confirm 74.8
O=C(CN1CCc2onc(-c3ccc(-n4cc(-c5ccccc5)nn4)cc3)c2C1=O)N1CCOCC1	none (no result: HTRA1 inhibitor, TCR-CD3 inh)
COc1ccccc1CNc1nc(NCCOc2ccccc2)c2sccc2n1	ABHD4 inh 37 (no result: HTRA1 inhibitor) | ABHD4 confirm 40
Cc1nnc(NS(=O)(=O)c2ccc(N=Nc3ccc(N)nc3N)cc2)s1	ABHD4 inh 58.3 | ABHD4 confirm 34.3
CCC(C)(C)c1ccc(OCCCC[n+]2ccc(C)cc2)c(C(C)(C)CC)c1	ABHD4 inh 33 (no result: HTRA1 inhibitor) | ABHD4 confirm 50
Nc1ccc2nc(-c3ccccc3)[nH]c2c1	ABHD4 inh 32 | ABHD4 confirm inactive
CCOc1ccccc1C1C(C#N)=C(N)Oc2cc(N)ccc21 (configuration not stated)	ABHD4 inh 31 | ABHD4 confirm inactive
Cc1ccccc1-n1ccnc1SCC(=O)Nc1cccc(S(=O)(=O)NC2=NCCC2)c1	none
COc1ccc(S[C@]2(C(=O)N(C)C)CC(=O)N(C(=O)C3CC3)[C@@H]2c2ccc(OC)cc2)cc1	ABHD4 inh 34 (no result: HTRA1 inhibitor, TCR-CD3 inh) | ABHD4 confirm 32
CCCCNc1c(-c2ccc(SC(C)CC)c(OC)c2)nc2ccc(C)cn12 (configuration not stated)	ABHD4 inh 35.9 | ABHD4 confirm 46.9
Cc1ccc(OCC(=O)Nc2ccncc2)cc1C	none
CCCCNC(=O)C[C@H]1C[C@@]2(C(=O)OC)C(=C[C@H](C(C)C)O[C@@H]2C2CC2)N(Cc2ccc3c(c2)OCO3)C1=O	none (no result: HTRA1 inhibitor, TCR-CD3 inh)
CC(=O)Nc1ccc2nc(-c3cccs3)[nH]c2c1	none
CN(C)c1cccc(O)c1	ABHD4 inh 51 | ABHD4 confirm inactive
O=C(COC(=O)C1CCN(S(=O)(=O)c2c(Cl)cccc2Cl)CC1)NCc1ccco1	none
O=S1(=O)c2c(cccc2N2CCSCC2)Oc2ccccc2CN1Cc1cn(Cc2ccc(Cl)cc2)nn1	none (no result: HTRA1 inhibitor, TCR-CD3 inh)
COc1ccc(C2NCCc3c2[nH]c2ccccc32)cc1CSc1nc2ccccc2s1 (configuration not stated)	ABHD4 inh 30 | ABHD4 confirm 34
CCOC(=O)c1c(NC(=O)c2ccco2)sc2c1CCCCC2	none
CCCCCC(=O)Nc1cc2[nH]c(=O)cc(COC)c2cc1C	none
NNc1nc2c(F)cc(F)cc2s1	ABHD4 inh 45 | ABHD4 confirm inactive
Cc1ccc(S(=O)(=O)Nc2cc3c(C(=O)Nc4ccccc4)c(C)oc3c3ccccc23)cc1	none
COc1ccc2c(c1)Sc1ccc(Cl)cc1N2	ABHD4 inh 33.9 (no result: HTRA1 inhibitor, TCR-CD3 inh) | ABHD4 confirm 34.4
C(=N\Nc1nc2ccccc2[nH]1)/c1ccccn1	ABHD4 inh 33.7 | ABHD4 confirm 32.4
Clc1ccc(/C=N/c2c(-c3ccco3)nc3ccccn23)cc1	ABHD4 inh 41 | ABHD4 confirm inactive
CC(=O)Oc1ccc(C(=O)OCC(=O)c2c(N)n(C)c(=O)n(C)c2=O)cc1OC(C)=O	ABHD4 inh 46 | ABHD4 confirm inactive
Cc1cc(=O)oc2cc(OCC(=O)OCC(=O)Nc3ccccc3Br)ccc12	none

Screening data: PubChem BioAssay, The Scripps Research Institute Molecular Screening Center
